Screening data (PubChem BioAssay)
KCNK3 block: human KCNK3 channel inhibitors, primary screen, CHO cells, FluxOR thallium flux, B-score; B-score at 10 µM; hit rate 0.84% among 340,000; Potassium channel subfamily K member 3 (Homo sapiens), O14649; FluxOR fluorescence; stronger effect = lower value;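 active = B-score under library mean minus 4 SD, starting fluorescence ratio at most library mean plus 5 SD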;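 also: more negative B-score means stronger inhibition of thallium flux through KCNK3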
KCNQ1 act: potentiators or activators of KCNQ1 channel, primary screen, cell-based, thallium flux, high-throughput; CHO-K1 KCNQ1, thallium flux FluxOR fluorescence; stronger effect = higher value; hit rate 0.35% among 310,000; B-score at 10 µM; Potassium voltage-gated channel subfamily KQT member 1 (Homo sapiens), P51787;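 active = fluorescence ratio B-score, a plate-corrected score, at least three library SD, with initial intensity B-score within 5 SD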
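Assay system: CHO-K1 cells stably expressing KCNQ1; Medium: assay buffer with matched DMSO; Also added: K+/Tl+ depolarizing stimulus; Dosing: single dose; Timing: dye 90 min, compound 20 min, room temperature; Measured by: kinetic FluxOR thallium fluorescence, 10-s 1-Hz baseline, 110-s post-stimulus read; Read-out: peak-minus-minimum fluorescence over initial fluorescence, negative-control normalized, B-scored.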
KCNK9 inh: KCNK9 potassium channel inhibitors, primary screen, HEK293 cells, thallium flux; Potassium channel subfamily K member 9 (Homo sapiens), Q9NPC2; FluxOR thallium flux fluorescence; stronger effect = lower value; B-score at 10 µM; hit rate 1.2% among 310,000; AID 488922, 2010;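 active = ratio B-score over 3 SD below the library mean, with starting fluorescence within 5 SD of its mean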;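 also: negative B-score means less thallium flux so channel inhibition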
Target sequence (Q9NPC2 whole entry, looked up): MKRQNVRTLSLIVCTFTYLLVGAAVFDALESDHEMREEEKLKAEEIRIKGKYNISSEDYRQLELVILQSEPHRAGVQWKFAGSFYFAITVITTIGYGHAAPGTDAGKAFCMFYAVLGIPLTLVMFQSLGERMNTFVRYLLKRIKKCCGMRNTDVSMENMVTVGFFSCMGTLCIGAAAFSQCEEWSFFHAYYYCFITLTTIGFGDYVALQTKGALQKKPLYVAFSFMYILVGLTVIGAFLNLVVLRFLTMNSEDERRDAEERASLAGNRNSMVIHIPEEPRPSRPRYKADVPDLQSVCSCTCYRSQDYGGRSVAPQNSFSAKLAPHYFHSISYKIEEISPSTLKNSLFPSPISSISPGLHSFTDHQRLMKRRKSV
hERG protect: hERG rescue from dofetilide block, primary screen, cell-based, CHO-hERG, FluxOR thallium flux, dofetilide IC70; Voltage-gated inwardly rectifying potassium channel KCNH2 (Homo sapiens), Q12809; hit rate 0.51% among 310,000; activation (rescue from dofetilide block), less the hit threshold, % at 10 µM; dofetilide IC70 present; AID 1511, 2009;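 active = activation above the mean of controls blocked by dofetilide plus 5 SD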;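 also: thallium influx through hERG after potassium depolarization seen as dye fluorescence rise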
Kir21 block: inhibitors of mouse Kir2.1 inward-rectifier potassium channel; Inward rectifier potassium channel 2 (Mus musculus), P35561; HEK293-Kir2.1, FluxOR thallium flux fluorescence; stronger effect = lower value; B-score at 10 µM; hit rate 0.85% among 310,000; AID 1672, 2009;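 active = fluorescence ratio B-score at or below minus 3 SD of library scores, with starting-brightness B-score within 2 SD, cut at about -4.2 in these data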;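 also: channel flux triggered by added potassium and thallium sulfate stimulus; B-score of peak minus minimum fluorescence over baseline after thallium stimulus; more negative B-score means stronger Kir2.1 block with less thallium influx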
KCNQ1 block: inhibitors of human KCNQ1 channel, primary screen, cell-based, thallium flux, high-throughput; Potassium voltage-gated channel subfamily KQT member 1 (Homo sapiens), P51787; CHO-K1 KCNQ1, FluxOR thallium flux fluorescence; stronger effect = higher value; B-score at 10 µM; hit rate 1.3% among 310,000; AID 2642, 2010;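 active = compounds whose thallium flux B-score, printed positive for inhibition, exceeds three library SD while starting fluorescence stays within three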;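 also: channel opened by potassium depolarization with thallium stimulus after 20 min compound exposure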
Starred values were filed as active, the others as inactive; i = inactive; . = no result shown. Most compounds without a hit are left out; they make up all but 3.8% or so of the library.

SMILES | KCNK3 block | KCNQ1 act | KCNK9 inh | hERG protect | Kir21 block | KCNQ1 block
COc1ccc(-c2nc3ccccc3nc2-c2ccc(OC)c(OC)c2)cc1OC | i | i | i | -6 | 0.04 | i
O=C(NC12CC3CC(CC(C3)C1)C2)N(Cc1ccccc1)Cc1ccncc1 | i | i | i | -10 | -0.99 | 6*
Clc1ccc(C2Nc3cccc4cccc(c34)N2)cc1 | i | i | i | -5 | -1.5 | i
O=[N+]([O-])c1c(NCCCO)cc(Sc2nc3ccccc3s2)c2nonc12 | i | i | i | -12 | 1.1 | i
O=C(O)CSc1nnc(-c2cccc(S(=O)(=O)N3CCOCC3)c2)n1-c1ccc(F)cc1 | i | . | . | . | . | .
Cc1ccc(NC(=S)N/N=C/c2c(C)[nH]c3ccccc23)cc1 | i | i | i | -9 | -0.22 | 6*
O=C(C[C@H]1C[C@H](C(=O)N2CCCCC2)[C@@]2(CCc3ccccc3)c3[nH]c4ccc(Cl)cc4c3CCN2C1=O)NCCN1CCOCC1 | i | . | . | . | . | .
CN(CC(=O)NCCc1ccc(F)cc1)Cc1cccc(Cl)c1 | i | i | i | -17 | -7.3* | i
Cc1cc2c(=Cc3ccc(N(C)C)cc3)c3ccccc3n2[n+]1C | -10* | . | . | . | . | .
CCOCCCNc1nc2c(C)cccn2c(=O)c1/C=C1\SC(=S)N(C(C)CC)C1=O (stereo not given) | i | i | i | -16 | -0.18 | 7*
CC(=O)Nc1ccc(C2=NN(c3ccccc3)C(c3ccccc3)C2)cc1 (stereo not given) | i | i | -6.7* | -1 | 0.01 | i
COc1ccc(OC)c(N2CC(O)=C(c3nc4ccccc4s3)C2=N)c1 | i | i | -6.6* | -12 | -0.23 | i
CCCc1nc2sc3c(c2c(=O)n1NC(=O)c1ccco1)CC(C)(C)OC3 | i | i | i | -11 | 0.17 | i
Cc1cccc(N2CN(S(=O)(=O)c3cccc([N+](=O)[O-])c3)c3nc4ccccc4nc32)c1 | i | . | . | . | . | .
CN1C(=O)NC(c2ccccc2[N+](=O)[O-])C2=C1CCCC2=O (stereo not given) | i | i | i | -15 | -1.8 | 6*
CCOc1ccc(S(=O)(=O)N2CCN(Cc3ccc4c(c3)OCO4)CC2)cc1OCC | i | i | i | -13 | -0.4 | i
Cc1nnc(Sc2cc(NCCO)c([N+](=O)[O-])c3nonc23)s1 | i | i | i | -36 | -2.1 | 8*
Cc1n[nH]c2c([N+](=O)[O-])c(=O)[nH]c(=O)n12 | i | . | . | . | . | .
OC(COc1ccc(Cl)cc1Cl)CN1CCc2ccccc2C1 (stereo not given) | i | i | i | -10 | -15* | i
CCOC(=O)c1[nH]c2ccc(OC)cc2c1NS(=O)(=O)c1ccc(OC)cc1OC | i | i | i | -18 | 0.12 | i
COc1ccc(-c2c[n+]3c4n2CCCCC4=C(c2ccc(Br)cc2)C3)cc1 | i | i | i | -33 | 0.49 | 11*
CCNC(=S)Nc1scc(-c2ccccc2)c1C(=O)OCC | i | 23* | i | 6.0* | 0.29 | i
C1CCc2c(c(N3CCOCC3)nc3sc4c(N5CCOCC5)nnnc4c23)C1 | i | . | . | . | . | .
c1cc2c(cc1Nc1nc(-c3ccc4c(c3)OCO4)cs1)OCCO2 | i | i | i | -13 | 0.1 | i
CCOC(=O)C1CCCN(C(=O)C(C)Oc2ccc(Cl)cc2Cl)C1 (stereo not given) | i | i | i | -14 | -4.7* | i
SMILES | KCNK3 block | KCNQ1 act | KCNK9 inh | hERG protect | Kir21 block | KCNQ1 block
Nc1ccc(N2CCCC2)c(S(=O)(=O)Nc2cccc(C(F)(F)F)c2)c1 | i | . | . | . | . | .
CC1(CCC(=O)O)C(=O)CCC2C1CCC1(C)C2CCC1(C)O (stereo not given) | i | . | . | . | . | .
CCC(=O)Nc1cccc(-c2cn3ccccc3n2)c1 | i | i | i | -5 | -0.3 | i
O=C(Nc1ccc(Cl)cc1)N1CCC(c2nc(-c3cccs3)no2)CC1 | i | i | i | -12 | -0.57 | 6*
O=C1C(c2ccccc2)C(c2ccccc2)NC(c2ccccc2)C1c1ccccc1 (stereo not given) | i | i | i | 1 | 0.05 | i
CCN1Cc2c(/C=C/c3ccccc3)nc3ccc(OC)cc3c2N(c2cccc(Cl)c2)C1 | i | i | i | -9 | -13* | i
COC(=O)Cn1cnc2c1c(=O)n(C)c(=O)n2C | i | i | i | -4 | -0.74 | i
CCOc1ccc(/C=N/NC(=O)c2cc3ccccc3cc2OC)cc1 | i | i | i | -9 | 0.81 | i
CC1=CCC2C(=O)N(c3ccc(OC(=O)c4ccco4)cc3)C(=O)C2C1 (stereo not given) | i | i | i | -12 | -7.9* | i
O=C(Nc1c[nH]c(=O)[nH]c1=O)c1ccc2c(c1)C(=O)N(c1cccc([N+](=O)[O-])c1)C2=O | i | i | i | 1 | 1.9 | i
CCSC1(SCC)N=C(N)C2(C#N)C(c3ccc(F)cc3)C12C#N (stereo not given) | i | i | i | -7 | -4.7* | i
O=C1c2[nH]nc(-c3ccccc3O)c2C(c2ccc(F)cc2)N1Cc1ccco1 (stereo not given) | i | i | i | -21 | -0.32 | 6*
O=C(NC(Cc1ccc(O)cc1)C(=O)N=Nc1c(O)[nH]c2ccccc12)c1ccccc1 (stereo not given) | i | . | . | . | . | .
COCCn1c(=NC(=O)C2COc3ccccc3O2)sc2cc(S(N)(=O)=O)ccc21 (stereo not given) | i | i | i | -10 | 1.6 | i
CCN1CC(c2ccccc2)C(c2ccc(Cl)cc2)=N1 (stereo not given) | i | i | -7* | -3 | -1.5 | i
COc1ccc2nc(SCC(=O)Nc3ccc4[nH]c(=O)[nH]c4c3)[nH]c2c1 | i | . | . | . | . | .
O=S(=O)(c1cccc(C(F)(F)F)c1)N1CCN(S(=O)(=O)c2ccc3c(c2)OCCO3)CC1 | i | . | . | . | . | .
CCCc1ccc(C2C3=C(CC(C)(C)CC3=O)NC3=C2C(=O)c2ccccc23)cc1 (stereo not given) | i | i | i | -9 | -2.1 | 9*
Clc1ccccc1OCCCOc1cccc2cccnc12 | i | i | i | -7 | 0.29 | i
CCc1nnc(NC(=O)CCC(=O)N2CCN(C3CCCCC3)CC2)s1 | i | 13* | i | 4 | -0.13 | i
CC(=O)c1c(C)[nH]c(C(=O)Nc2ccc(C)c(S(=O)(=O)N(C)C)c2)c1C | i | i | i | -6 | -5.3 | i
Clc1ccc(OCCCN2CCc3ccccc3C2)c(Br)c1 | i | i | i | -18 | -0.06 | i
